High-throughput results: PubChem, several laboratories
NR2E3 ag-1: inhibitors of NR2E3-RetCOR corepressor binding, primary screen, NR2E3 agonist project, biochemical, TR-FRET, GST-NR2E3, biotin-RetCOR; Photoreceptor-specific nuclear receptor (Homo sapiens), Q9Y5X4; 320,000 compounds, 0.12% hits; 1536-well; AID 2300, 2010; inhibition of corepressor binding, % at 4.78 µM;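 active means percent inhibition above the cutoff of mean plus 3 SD of all tested compounds, set per screening campaign, cut at about 20% in these data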;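 further: 0% = DMSO wells and 100% = biotin wells as full block of FRET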
Target sequence (Q9Y5X4 whole entry, looked up): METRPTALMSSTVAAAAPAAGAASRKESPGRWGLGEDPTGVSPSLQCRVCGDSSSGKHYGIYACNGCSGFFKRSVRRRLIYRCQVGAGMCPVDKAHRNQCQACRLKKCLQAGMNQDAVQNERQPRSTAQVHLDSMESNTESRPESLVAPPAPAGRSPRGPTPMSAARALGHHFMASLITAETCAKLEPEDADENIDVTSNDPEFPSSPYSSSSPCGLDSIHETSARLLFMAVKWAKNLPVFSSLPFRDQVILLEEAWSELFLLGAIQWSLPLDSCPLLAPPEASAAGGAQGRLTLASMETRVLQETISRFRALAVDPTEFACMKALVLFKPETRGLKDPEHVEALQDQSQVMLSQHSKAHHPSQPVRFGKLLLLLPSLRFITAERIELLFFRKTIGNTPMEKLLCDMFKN
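Material: NR2E3–RetCOR corepressor complex / Incubation: Compound–protein incubation for 5 h at 4 °C / Dosing: compound at 4.8 µM, single dose / Detection: time-resolved FRET / Benchmarks: high control biotin, low control 0.6% DMSO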
697 NFkB inh: inhibitors of PMA/ionomycin-induced NF-kB reporter, 697 cells, primary screen, B-cell NF-kB inhibitor project, cell-based, luminescence, uHTS. 697 B-cell NF-kB luciferase reporter, 16 h. inhibition, % at 4 µM. 330,000 compounds, 0.33% hits. AID 435022, 2010; in the data active means inhibition above about 35%
NR2E3 ag-2: NR2E3 agonists in two-hybrid cells, primary screen, cell-based, luminescence, CHO-S, Gal4-NCOR/VP16-NR2E3; luciferase; inhibition of corepressor binding, % at 3.98 µM; 360,000 compounds, 0.35% hits;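 active means inhibition above the mean of all tested compounds plus 3 SD, cut at about 70% in these data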;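 further: 0% = DMSO with NR2E3 transfected cells and 100% = cells lacking NR2E3 construct; higher means lower luciferase signal from less NR2E3 corepressor binding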
miR-122 sensor: miR-122 Renilla sensor signal increase in Huh7, primary screen, miR-122 inhibitor project, cell-based, single point, plate reader | activation (reporter increase), % at 12.5 µM | 340,000 compounds, 0.3% hits | Huh7 miR-122 Renilla luciferase sensor, 48 h; neutral wells = 0, positive control = 100;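 active means mean replicate activation score at least 90 and every replicate individually at or above 90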;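 further: higher luciferase means less miR-122 activity so hits act as miR-122 inhibitors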
FGF22 binding: binders of human FGF22 protein, primary screen, FGF22 synaptogenesis inhibitor project, biophysical, thermal shift, single point; Fibroblast growth factor 22 (Homo sapiens), Q9HCT0; recombinant FGF22 thermal shift, SYPRO orange fluorescence; percent of sucrose octasulfate shift, DMSO zero; activity (Tm shift, normalised), % at 9.99 µM; 340,000 compounds, 1.5% hits;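 active means mean Tm shift, scaled 0 neutral to 100 positive control, at about 1.3% or above, every replicate too, limit read from the data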
Jurkat NFkB inh: inhibitors of induced NF-kB luciferase reporter, primary screen, TCR NF-kB activation inhibitor project, cell-based, luminescence, uHTS. 330,000 compounds, 0.53% hits. inhibition, % at 4 µM. Jurkat, PMA/ionomycin-induced NF-kB luciferase reporter; in the data active means inhibition above about 50%
* hit, by the source's call; nt = no result shown; [ ] = dose if it differs, or a comment. Hits are enriched below; roughly 2.2% of the tested compounds scored in any of these assays.

SMILES	NR2E3 ag-1	697 NFkB inh	NR2E3 ag-2	miR-122 sensor	FGF22 binding	Jurkat NFkB inh
CCCNC(=O)Cn1c(-c2ccc(F)cc2)cc(C(=O)OCC)c1C	4.0	13.3	22.1	nt	43.4*	14.8
Cc1ccc(S(=O)(=O)Nc2cccc3c2O[C@@H](CN(C)C(=O)Nc2cccc4ccccc24)[C@H](C)CN([C@H](C)CO)C3=O)cc1	nt	nt	nt	-6.1[16.7 µM]	nt	nt
C[C@@H]1CN([C@H](C)CO)C(=O)c2cccc(NC(=O)C3CC3)c2O[C@@H]1CN(C)C(=O)Nc1ccc(C(F)(F)F)cc1	nt	nt	nt	-5.9[16.7 µM]	-0.1	nt
C[C@@H]1CN([C@@H](C)CO)C(=O)c2cccc(N(C)C)c2O[C@H]1CN(C)S(=O)(=O)c1ccccc1	nt	nt	nt	-3.9[16.7 µM]	0.1	nt
CCOC(=O)C1=C(C)Nc2ccccc2N=C1NC(=O)/C=C/c1ccc(OC)cc1OC	0.7	18.0	1.6	nt	43.5*	15.8
CCN(CC)C(=O)C(=O)c1ccn(-c2c(C)csc2C(=O)OC)c1	3.2	2.8	4.0	-4.5	43.0*	-15.3
COc1cc(/C=C/C(=O)OCC(=O)Nc2cccc(F)c2)ccc1O	nt	-22.4	-3.2	-2.0	44.6*	8.8
CCNc1ccc(C(=O)OCC(=O)N(Cc2ccccc2)C(C)(C)C)cc1[N+](=O)[O-]	2.6	-13.8	-6.5	8.0	43.0*	3.3
C[C@@H]1CN([C@@H](C)CO)C(=O)c2cccc(NC(=O)C3CCCCC3)c2O[C@@H]1CN(C)S(C)(=O)=O	nt	nt	nt	35.6[16.7 µM]	-0.4	nt
Cc1cccc(C)c1NC(=S)NC(C)CCc1ccccc1 (configuration not stated)	3.3	-25.1	12.9	100.4*	-0.4	3.4
COC(=O)C[C@@H]1C=C[C@@H](NS(=O)(=O)c2ccc(OC)cc2)[C@H](CO)O1	nt	nt	nt	nt	0.0	nt
CO[C@H]1CC[C@@H]2CCN(C)C(=O)C[C@H](c3ccccc3)CN(C)C(=O)c3cccc(C#N)c3OC[C@@H]1O2	nt	nt	nt	nt	0.1	nt
CCNC(=O)C[C@@H]1CC[C@@H]2[C@H](COc3ccc(NC(=O)c4cccc(C(F)(F)F)c4)cc3C(=O)N2C)O1	nt	nt	nt	-16.7[16.7 µM]	0.0	nt
Cc1c(NC(=O)NC2CCCCC2)cccc1[N+](=O)[O-]	-2.7	0.7	-46.4	157.2*	42.2	-4.5
CCOc1cc(C)c(Cl)cc1S(=O)(=O)NCc1ccco1	0.3	7.9	-13.3	116.4*	nt	5.6
O=C(C[C@@H]1C[C@H]2c3cc(NC(=O)Cc4ccncc4)ccc3O[C@H]2[C@H](CO)O1)NCc1ccccn1	nt	nt	nt	1.5[16.7 µM]	0.2	nt
COc1ccc(C=CC(=O)c2ccc([N+](=O)[O-])cc2)cc1	nt	nt	-21.2	-4.5	0.2	nt
CS(=O)(=O)N1CC(=O)N2[C@@H](CO)[C@H](c3ccc(Br)cc3)[C@@H]2C1	nt	nt	nt	nt	-0.1	nt
CCOc1cc(C)c(C(C)C)cc1S(=O)(=O)NCc1ccccn1	1.3	8.7	8.4	104.5*	nt	-2.7
C[C@H]1CN([C@@H](C)CO)S(=O)(=O)c2ccc(-c3ccc(F)cc3)cc2O[C@H]1CN(C)Cc1cccc(F)c1	nt	nt	nt	0.6[16.7 µM]	nt	nt
O=C(NNc1ccccc1)c1ccc(Cl)c(Cl)c1	nt	nt	45.5	0.1	43.2*	nt
S=C(NCC1CCCCC1)Nc1ccc(Oc2ccccc2)cc1	7.0	4.2	14.8	117.5*	-0.1	8.8
CC(C)(C)OC(=O)NCc1ccc(CNC(=O)c2[nH]cnc2C(=O)Nc2ccccc2F)cc1	nt	nt	8.6	-1.7	43.2*	nt
O=S(=O)(c1ccccc1F)N1CC[C@@H]2[C@@H](CO)Nc3ccc(C4=CCCCC4)cc3[C@@H]21	nt	nt	nt	36.2[16.7 µM]	-0.1	nt
COc1ccc(C(=O)N/N=C/c2c(CO)cnc(C)c2O)cc1	-6.8	16.0	-5.4	nt	43.8*	15.3
Cc1c(N2C(=O)C(=O)/C(=C(/O)c3ccc(Br)cc3)C2c2cccnc2)c(=O)n(-c2ccccc2)n1C (configuration not stated)	9.0	4.5	17.7	-1.4	43.7*	11.8
